Source: ChEMBL document CHEMBL1133607, “Nonpeptide analogues of dynorphin A(1-8): design, synthesis, and pharmacological evaluation of kappa-selective agonists” (J Med Chem, 2000)
Residues, ends and D or L forms follow the SMILES beside them. *: point of attachment. X1 = CC1C2Cc3ccc(O)cc3[C@]1(C)CCN2CC1C[C@]1(C(=O)*)c1ccccc1

Assays:
[1] = target: Delta-type opioid receptor (Rattus norvegicus, UniProt P33533); experiment: Displacement of [3H]diprenorphine opioid receptor delta 1 on crude membrane fractions obtained from the whole rat brain (minus cerebellum); assay type: tissue-based
Chain of Delta-type opioid receptor (P33533 whole entry): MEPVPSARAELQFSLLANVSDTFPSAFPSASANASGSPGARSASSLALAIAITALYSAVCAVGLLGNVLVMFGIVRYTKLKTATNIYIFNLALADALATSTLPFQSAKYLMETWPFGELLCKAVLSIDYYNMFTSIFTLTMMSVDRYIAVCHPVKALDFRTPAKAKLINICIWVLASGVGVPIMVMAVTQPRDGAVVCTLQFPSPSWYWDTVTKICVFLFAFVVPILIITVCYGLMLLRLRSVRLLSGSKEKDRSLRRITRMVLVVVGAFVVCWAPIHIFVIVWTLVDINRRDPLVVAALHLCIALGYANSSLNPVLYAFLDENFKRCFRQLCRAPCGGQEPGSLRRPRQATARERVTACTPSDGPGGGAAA
Outline: (§1)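 Rat whole-brain (minus cerebellum) crude membranes, 1 mg protein/tube, in 50 mM Tris-HCl pH 7.4 with aprotinin, leupeptin and bacitracin. […] U50,488 and DAMGO (300 nM each) saturate κ and µ sites; 1 µM DPDPE defines nonspecific binding. Compounds tested at 10^-11 to 10^-5 M. Ki values are the mean of three experiments in duplicate.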

[2] = species: Cavia porcellus; experiment: Ratio of affinity towards delta to kappa opioid receptor
[3] = target: Kappa-type opioid receptor (Cavia porcellus, UniProt P41144); experiment: Displacement of [3H]-U-69,593 from Opioid receptor kappa 1 in guinea pig cerebellar.
Chain of Kappa-type opioid receptor (P41144 whole entry): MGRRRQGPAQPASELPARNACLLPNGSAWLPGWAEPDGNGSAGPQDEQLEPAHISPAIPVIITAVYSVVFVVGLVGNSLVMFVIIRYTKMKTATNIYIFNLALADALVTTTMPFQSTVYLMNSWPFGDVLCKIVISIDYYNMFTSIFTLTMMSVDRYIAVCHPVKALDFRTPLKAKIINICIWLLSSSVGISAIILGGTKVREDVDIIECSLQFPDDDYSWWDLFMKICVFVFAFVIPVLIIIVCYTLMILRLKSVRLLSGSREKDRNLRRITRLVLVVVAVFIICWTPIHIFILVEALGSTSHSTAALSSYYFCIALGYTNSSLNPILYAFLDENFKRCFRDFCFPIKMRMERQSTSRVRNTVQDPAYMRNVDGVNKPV

[4] = target: Opioid receptors; mu & kappa (UniProt P41145+P35372); experiment: Ratio of affinity towards mu and kappa opioid receptors; assay type: protein assay
Chain of Opioid receptors; mu & kappa (P35372 whole entry, looked up): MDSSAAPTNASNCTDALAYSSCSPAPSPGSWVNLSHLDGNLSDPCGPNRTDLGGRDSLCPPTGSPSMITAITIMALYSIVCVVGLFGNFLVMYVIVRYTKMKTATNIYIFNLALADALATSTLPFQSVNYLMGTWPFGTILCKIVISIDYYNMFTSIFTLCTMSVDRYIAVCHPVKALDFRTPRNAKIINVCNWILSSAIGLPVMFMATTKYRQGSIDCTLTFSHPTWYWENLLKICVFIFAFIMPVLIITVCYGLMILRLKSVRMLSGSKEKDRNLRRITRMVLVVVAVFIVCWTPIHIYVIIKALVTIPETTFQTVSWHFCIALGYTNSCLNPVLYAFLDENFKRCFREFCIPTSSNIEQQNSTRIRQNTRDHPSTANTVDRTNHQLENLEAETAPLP
Chain of Opioid receptors; mu & kappa (P41145 whole entry, looked up): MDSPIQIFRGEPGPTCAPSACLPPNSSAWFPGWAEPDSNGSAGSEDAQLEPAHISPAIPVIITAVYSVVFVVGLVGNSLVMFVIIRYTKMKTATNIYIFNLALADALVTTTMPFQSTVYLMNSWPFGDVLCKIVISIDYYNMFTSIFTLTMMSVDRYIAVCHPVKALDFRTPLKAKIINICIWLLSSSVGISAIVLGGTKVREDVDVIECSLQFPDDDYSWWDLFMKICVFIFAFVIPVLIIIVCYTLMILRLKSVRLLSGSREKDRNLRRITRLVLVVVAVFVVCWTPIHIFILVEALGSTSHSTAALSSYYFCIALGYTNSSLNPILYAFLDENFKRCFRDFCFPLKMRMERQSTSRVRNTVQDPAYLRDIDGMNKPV

[5] = target: Mu-type opioid receptor (Rattus norvegicus, UniProt P33535); experiment: Displacement of [3H]diprenorphine from opioid receptor mu 1 on crude membrane fractions obtained from whole rat brain (minus cerebellum); assay type: tissue-based
Chain of Mu-type opioid receptor (P33535 whole entry): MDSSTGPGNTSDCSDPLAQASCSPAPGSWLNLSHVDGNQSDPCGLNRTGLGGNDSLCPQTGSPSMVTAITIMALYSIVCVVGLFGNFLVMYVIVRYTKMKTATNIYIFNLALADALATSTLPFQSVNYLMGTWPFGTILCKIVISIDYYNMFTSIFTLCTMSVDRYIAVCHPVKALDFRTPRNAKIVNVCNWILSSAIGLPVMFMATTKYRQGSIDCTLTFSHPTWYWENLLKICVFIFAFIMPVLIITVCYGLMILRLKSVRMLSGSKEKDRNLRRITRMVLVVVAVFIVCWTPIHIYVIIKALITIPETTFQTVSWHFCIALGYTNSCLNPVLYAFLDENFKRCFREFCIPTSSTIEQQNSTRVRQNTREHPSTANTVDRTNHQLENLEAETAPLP
Outline: as §1, with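 “and DADLE” for “and DAMGO”, “and δ” for “and µ”, “µM DAMGO” for “µM DPDPE”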

Compound	Ki [1] [nM]	Selectivity ratio [2]	Ki [3] [nM]	Selectivity ratio [4]	Ki [5] [nM]
CCCC(=N)NCCCCCCNC(=O)C(CC(C)C)NC(=O)[C@]1(c2ccccc2)CC1CN1CC[C@@]2(C)c3cc(O)ccc3CC1C2C (stereo not given in full)	3460	28.4	122	15.6	1900
CC(C)CC(NC(=O)CNC(=O)[C@]1(c2ccccc2)CC1CN1CC[C@@]2(C)c3cc(O)ccc3CC1C2C)C(=O)NCCCCCNC(=N)N (stereo not given in full)	3480		47.5		3850
CCC(=N)NCCCCCNC(=O)C(CC(C)C)NC(=O)CNC(=O)[C@]1(c2ccccc2)CC1CN1CC[C@@]2(C)c3cc(O)ccc3CC1C2C (stereo not given in full)	5580	81.6	68.4	70.5	4820
CCCC(=N)NCCCCNC(=O)C(CC(C)C)NC(=O)[C@]1(c2ccccc2)CC1CN1CC[C@@]2(C)c3cc(O)ccc3CC1C2C (stereo not given in full)			203	11.2	2280
CC(C)CC(NC(=O)[C@]1(c2ccccc2)CC1CN1CC[C@@]2(C)c3cc(O)ccc3CC1C2C)C(=O)NCCCCN (stereo not given in full)			382	8.9	3400
CC(C)CC(NC(=O)CNC(=O)[C@]1(c2ccccc2)CC1CN1CC[C@@]2(C)c3cc(O)ccc3CC1C2C)C(=O)NCCCCCCNC(=N)N (stereo not given in full)	2990		35.5		3350
CCC(=N)NCCCNC(=O)C(CC(C)C)NC(=O)[C@]1(c2ccccc2)CC1CN1CC[C@@]2(C)c3cc(O)ccc3CC1C2C (stereo not given in full)			254	19.6	4980
CC(C)CC(NC(=O)CNC(=O)[C@]1(c2ccccc2)CC1CN1CC[C@@]2(C)c3cc(O)ccc3CC1C2C)C(=O)NCCCCCN (stereo not given in full)	9580	38.9	246	44.4	10900
CCCC(=N)NCCCCCCNC(=O)C(CC(C)C)NC(=O)CNC(=O)[C@]1(c2ccccc2)CC1CN1CC[C@@]2(C)c3cc(O)ccc3CC1C2C (stereo not given in full)	2430	158	15.4	125	2270
CCCC(=N)NCCCCCNC(=O)C(CC(C)C)NC(=O)[C@]1(c2ccccc2)CC1CN1CC[C@@]2(C)c3cc(O)ccc3CC1C2C (stereo not given in full)			156	12.8	2000
CC(C)CC(NC(=O)[C@]1(c2ccccc2)CC1CN1CC[C@@]2(C)c3cc(O)ccc3CC1C2C)C(=O)NCCCCCCN=C(N)N (stereo not given in full)	2830	20.3	139	18.9	2630
CCCC(=N)NCCCNC(=O)C(CC(C)C)NC(=O)CNC(=O)[C@]1(c2ccccc2)CC1CN1CC[C@@]2(C)c3cc(O)ccc3CC1C2C (stereo not given in full)	9540	118	80.8	133	10700
CCC(=N)NCCCCCNC(=O)C(CC(C)C)NC(=O)[C@]1(c2ccccc2)CC1CN1CC[C@@]2(C)c3cc(O)ccc3CC1C2C (stereo not given in full)			149	14.8	2210
CCCCC(=N)NCCCCNC(=O)C(CC(C)C)NC(=O)[C@]1(c2ccccc2)CC1CN1CC[C@@]2(C)c3cc(O)ccc3CC1C2C (stereo not given in full)			116	18.3	2130
CC(C)CC(NC(=O)[C@]1(c2ccccc2)CC1CN1CC[C@@]2(C)c3cc(O)ccc3CC1C2C)C(=O)NCCCCN=C(N)N (stereo not given in full)			250	11.8	2950
CCCCC(=N)NCCCNC(=O)C(CC(C)C)NC(=O)CNC(=O)[C@]1(c2ccccc2)CC1CN1CC[C@@]2(C)c3cc(O)ccc3CC1C2C (stereo not given in full)	4950	275	18	192	3460
CCC(=N)NCCCCCCNC(=O)C(CC(C)C)NC(=O)CNC(=O)[C@]1(c2ccccc2)CC1CN1CC[C@@]2(C)c3cc(O)ccc3CC1C2C (stereo not given in full)	5060	108	46.9	89.8	4210
CC(C)CC(NC(=O)[C@]1(c2ccccc2)CC1CN1CC[C@@]2(C)c3cc(O)ccc3CC1C2C)C(=O)NCCCN=C(N)N (stereo not given in full)			280	8.7	2430
CCCCC(=N)NCCCCCNC(=O)C(CC(C)C)NC(=O)[C@]1(c2ccccc2)CC1CN1CC[C@@]2(C)c3cc(O)ccc3CC1C2C (stereo not given in full)	3590	36.6	98.1	24.3	2380
CC(C)CC(NC(=O)[C@]1(c2ccccc2)CC1CN1CC[C@@]2(C)c3cc(O)ccc3CC1C2C)C(=O)NCCCCCN=C(N)N (stereo not given in full)				12.9	
CCCCC(=N)NCCCNC(=O)C(CC(C)C)NC(=O)[C@]1(c2ccccc2)CC1CN1CC[C@@]2(C)c3cc(O)ccc3CC1C2C (stereo not given in full)			139	16	2230

Compound	Ki [1] [nM]	Selectivity ratio [2]	Ki [3] [nM]	Selectivity ratio [4]	Ki [5] [nM]
CCC(=N)NCCCCCCNC(=O)C(CC(C)C)NC(=O)[C@]1(c2ccccc2)CC1CN1CC[C@@]2(C)c3cc(O)ccc3CC1C2C (stereo not given in full)	3550	30.5	116	25.3	2940
CC(C)CC(NC(=O)CNC(=O)[C@]1(c2ccccc2)CC1CN1CC[C@@]2(C)c3cc(O)ccc3CC1C2C)C(=O)NCCCCCN=C(N)N (stereo not given in full)		73.1		81.1	
CC(C)CC(NC(=O)CNC(=O)[C@]1(c2ccccc2)CC1CN1CC[C@@]2(C)c3cc(O)ccc3CC1C2C)C(=O)NCCCN=C(N)N (stereo not given in full)		51.4		128	
CC[C@H](C)[C@H](NC(=O)[C@H](CCCN=C(N)N)NC(=O)[C@H](CCCN=C(N)N)NC(=O)CNC(=O)[C@]1(c2ccccc2)CC1CN1CC[C@@]2(C)c3cc(O)ccc3CC1C2C)C(=O)OC (stereo not given in full) (X1-GRRI-OMe)				42.4	
CC(C)CC(NC(=O)[C@]1(c2ccccc2)CC1CN1CC[C@@]2(C)c3cc(O)ccc3CC1C2C)C(=O)NCCCCCNC(=N)N (stereo not given in full)			216		2790
CC(C)CC(NC(=O)[C@]1(c2ccccc2)CC1CN1CC[C@@]2(C)c3cc(O)ccc3CC1C2C)C(=O)NCCCN (stereo not given in full)			367	11.5	4220
CC[C@H](C)[C@H](NC(=O)[C@H](CCCN=C(N)N)NC(=O)[C@H](CCCN=C(N)N)NC(=O)[C@]1(c2ccccc2)C[C@@H]1CN1CC[C@@]2(C)c3cc(O)ccc3CC1C2C)C(=O)OC (stereo not given in full)	> 25000		78.4	58.7	4600
CC(C)CC(NC(=O)CNC(=O)[C@]1(c2ccccc2)CC1CN1CC[C@@]2(C)c3cc(O)ccc3CC1C2C)C(=O)NCCCCCCN=C(N)N (stereo not given in full)		84.2		94.3	
CCCCC(=N)NCCCCNC(=O)C(CC(C)C)NC(=O)CNC(=O)[C@]1(c2ccccc2)CC1CN1CC[C@@]2(C)c3cc(O)ccc3CC1C2C (stereo not given in full)	3660	359	10.2	325	3310
CCC(=N)NCCCCNC(=O)C(CC(C)C)NC(=O)[C@]1(c2ccccc2)CC1CN1CC[C@@]2(C)c3cc(O)ccc3CC1C2C (stereo not given in full)			192	11.5	2200
CCCC(=N)NCCCCNC(=O)C(CC(C)C)NC(=O)CNC(=O)[C@]1(c2ccccc2)CC1CN1CC[C@@]2(C)c3cc(O)ccc3CC1C2C (stereo not given in full)	7280	107	67.8	100	6780
CC(C)CC(NC(=O)CNC(=O)[C@]1(c2ccccc2)CC1CN1CC[C@@]2(C)c3cc(O)ccc3CC1C2C)C(=O)NCCCNC(=N)N (stereo not given in full)	3720		72.5		9240
CC(C)CC(NC(=O)CNC(=O)[C@]1(c2ccccc2)CC1CN1CC[C@@]2(C)c3cc(O)ccc3CC1C2C)C(=O)NCCCN (stereo not given in full)	10600	37.6	282	57	16100
CCC(=N)NCCCCNC(=O)C(CC(C)C)NC(=O)CNC(=O)[C@]1(c2ccccc2)CC1CN1CC[C@@]2(C)c3cc(O)ccc3CC1C2C (stereo not given in full)	9700	55.2	176	42.6	7480
CC[C@H](C)[C@H](NC(=O)[C@H](CCCNC(=N)N)NC(=O)[C@H](CCCNC(=N)N)NC(=O)CNC(=O)[C@]1(c2ccccc2)CC1CN1CC[C@@]2(C)c3cc(O)ccc3CC1C2C)C(=O)OC (stereo not given in full) (X1-GRRI-OMe)	> 25000		54.3		2300
CCC(=N)NCCCNC(=O)C(CC(C)C)NC(=O)CNC(=O)[C@]1(c2ccccc2)CC1CN1CC[C@@]2(C)c3cc(O)ccc3CC1C2C (stereo not given in full)	10400	40.5	256	42.5	10900
CC(C)CC(NC(=O)CNC(=O)[C@]1(c2ccccc2)CC1CN1CC[C@@]2(C)c3cc(O)ccc3CC1C2C)C(=O)NCCCCN (stereo not given in full)	10500	38.7	270	49.1	13200
CC(C)CC(NC(=O)CNC(=O)[C@]1(c2ccccc2)CC1CN1CC[C@@]2(C)c3cc(O)ccc3CC1C2C)C(=O)NCCCCCCN (stereo not given in full)	6050	76	79.6	101	8070
CCCC(=N)NCCCNC(=O)C(CC(C)C)NC(=O)[C@]1(c2ccccc2)CC1CN1CC[C@@]2(C)c3cc(O)ccc3CC1C2C (stereo not given in full)			238	15	3570
CC(C)CC(NC(=O)[C@]1(c2ccccc2)CC1CN1CC[C@@]2(C)c3cc(O)ccc3CC1C2C)C(=O)NCCCCCN (stereo not given in full)			276	11.8	3250
